The record followed here is the RNAGym collection of RNA variant scans (doi:10.1101/gad.245936.114).

Sequences and labels used below:
B1: tRNA (parent)
chain: CUCUCGGUAGCCAAGUUGGUUUAAGGCGCAAGACUUUAAUUUAUCACUACGAAAUCUUGAGAUCGGGCGUUCGACUCGCCCCCGGGAGAUUUUUUCCUCGAGCAA

Variants at the floor of the assay were thinned out. Some results are limits rather than exact numbers.

The variants in the series derive from B1. Description: nonsense suppression (GFP-seq) (ratio to wild type); higher = more function; SUP4oc tRNA, yeast GFP reporter sort-seq. A digest of the protocol:
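Raffinose/galactose medium with 80 mg/L adenine was used to grow yeast carrying genome-integrated tRNA variants (~3% random-mutation library), RFP, and a galactose-driven GFP ochre reporter. Cells went into GFP/RFP bins, which were Illumina-sequenced, and variants with ≥100 reads and ≥30 cells were scored. Nonsense suppression (GFPSEQ) is the per-bin median GFP/RFP weighted by estimated cell share and expressed relative to the unmutated parent tRNA.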
Consider A9U G25U G26C C64A G65A G73A, for which the nonsense suppression is at most 0.026.
As for A9G A74C, the nonsense suppression is 0.0286.
For the variant A9C U35A, the nonsense suppression was at most 0.026.
Consider U8G G15C, for which the nonsense suppression is at most 0.026.
Turning to A9G C29U C75G, the nonsense suppression came out at 0.252.
Regarding G7U G85U, the nonsense suppression is at most 0.026.
For U8G U57C, the nonsense suppression was at most 0.026.
As to A9C G69A, the nonsense suppression was at most 0.026.
Under A9U U16A stands 0.13; under A9U U16G, 0.202.
For the variant A9C U20A, the nonsense suppression stood at 0.183.
For A9C U21A A31G U71C, the nonsense suppression was at most 0.026.
For G7C U55C, the nonsense suppression turned out to be 0.0823.
Under A9G A23G U70G A89G stands at most 0.026.
Under U8A A13U G19A A62G G67A U71C stands at most 0.026; under A9U U57G G65C, at most 0.026.
Regarding U8C A31G, the nonsense suppression was 0.0327.
Consider A9U G88A, for which the nonsense suppression came to 0.0329.
As for A9U G84A, the nonsense suppression worked out at 0.138.
A9U G84U: the nonsense suppression amounted to 0.0747.
Take A9G A33C G66U: the nonsense suppression is at most 0.026.
In the case of G10C G26A G65A A87U, the nonsense suppression is at most 0.026.
In the case of A9G U76G C80G, the nonsense suppression was at most 0.026.
Then A9U G61A C72A, with at most 0.026; and A9G U21A, with 0.36.
As to A9G A14C A54G, the nonsense suppression is at most 0.026.
As for U8C A9U A54U, the nonsense suppression is at most 0.026.
Consider A9U G10A, for which the nonsense suppression came to 0.0292.
With G10C A54U, the nonsense suppression was at most 0.026.
With A9C U20G U21G G86A, the nonsense suppression was at most 0.026.
On to U8C G28C, for which the nonsense suppression came to 0.0327.
On to G10C C27G G73C, for which the nonsense suppression is at most 0.026.
For the variant A9G A31G, the nonsense suppression amounted to 0.259.
Consider U8A C27G A54G C79U, for which the nonsense suppression was at most 0.026.
On to A9G A33U C34G U71A, for which the nonsense suppression was at most 0.026.
On to G7C C12A U71G U76C G88A, for which the nonsense suppression was at most 0.026.
Then A9G C82U, with 0.531; and A9U A24C G66C C83U G85A, with at most 0.026.
On to A9G A13C, for which the nonsense suppression stood at 0.183.
Then A9G A13G, with 0.205; and A9U C12G U35G C72A, with at most 0.026; and G10A C29G A54G, with at most 0.026.
Under A9U G85C stands 0.0283; under G7U A9C U16C U57C, at most 0.026; under A9G A30G, 0.466.
Turning to A9G A30U, the nonsense suppression came out at 0.163.
As for U8G C29G G84A, the nonsense suppression was at most 0.026.
In the case of A9G U71C, the nonsense suppression was 0.0266.
Consider U8A A60C G73U A87C, for which the nonsense suppression was at most 0.026.
Take A9C A13G U55A G73U: the nonsense suppression is at most 0.026.
Turning to A9G C72A, the nonsense suppression was found to be 0.0268.
Under A9G C72U stands 0.0591; under U8A U57C G85U, at most 0.026; under G7C A9U, 0.0428.
Under U8A A54U U76C A87C stands at most 0.026; under G7C C29G A30G G61U U70C G85C, at most 0.026; under A9G G15U, 0.0374.
Turning to A9G G15C, the nonsense suppression was 0.173.
As to G10A G59A, the nonsense suppression is at most 0.026.
For U8G A9U C11A G26U, the nonsense suppression was at most 0.026.
As for U8G G18C G59A, the nonsense suppression was at most 0.026.
Then U8A A23G C80G G84C, with at most 0.026.
In the case of G10C G15C U20G, the nonsense suppression was at most 0.026.
As for A9U C75U, the nonsense suppression is 0.656.
As for G7C A33U G73A, the nonsense suppression was at most 0.026.
As to G10A A14C C82A, the nonsense suppression is at most 0.026.
With G7C A14G U22A A24U G85C, the nonsense suppression was at most 0.026.
On to G7C C29G, for which the nonsense suppression is at most 0.026.
As for U8C C81G, the nonsense suppression is at most 0.026.
In the case of A9U C11U G32C C34G A54U, the nonsense suppression was at most 0.026.
For G10A U21G G67C C79A, the nonsense suppression is at most 0.026.
Regarding G10C A24U A30G A33U U55A C80U, the nonsense suppression is at most 0.026.
Consider G7C C11G C79A, for which the nonsense suppression was at most 0.026.
Under A9C U58G G61U stands at most 0.026; under U8C A54G G59C A62G G84A, at most 0.026; under A9G A13U A74C, at most 0.026.
With U8C G84U, the nonsense suppression was at most 0.026.
As to A9U U21G U22C, the nonsense suppression is at most 0.026.
A9G U21C A60U: the nonsense suppression was at most 0.026.
Take A9C C68U: the nonsense suppression was determined as 0.765.
Consider G10A G85U, for which the nonsense suppression is at most 0.026.
Under G7C U21G stands 0.0521; under U8C C12A C68A C72U, at most 0.026; under A9G C11U, 0.0313.
On to A9C U63C, for which the nonsense suppression was found to be 0.202.
Regarding A9C U63G, the nonsense suppression is 0.0362.
Under A9G stands 0.45.
Then A9U, with 0.802; and A9C, with 1.05.
Under U8A A14G stands 0.18; under G7U U8C, at most 0.026; under G7C G19C G66U G69C, at most 0.026.
Consider A9G C75A, for which the nonsense suppression was 0.762.
Then A9G C75U, with 1.17.
In the case of U8C A9U C34G C68U, the nonsense suppression was at most 0.026.
Regarding A9G G10U C80U A87C, the nonsense suppression was at most 0.026.
For U8A A30G A33G, the nonsense suppression was at most 0.026.
For the variant A9C G61C, the nonsense suppression was 0.791.
Under G10A A24C G85U stands at most 0.026.
For G10C G73C A87U, the nonsense suppression is at most 0.026.
U8C G85U: the nonsense suppression stood at 0.0537.
Then G7U C56U, with at most 0.026; and G10A C11U C64U, with at most 0.026; and U8C C80G, with at most 0.026.
With A9U A54C, the nonsense suppression came to 0.0503.
Take A9U A54G: the nonsense suppression amounted to 0.0306.
Then A9U A54U, with 0.222; and A9C U21C A24U U63A G69U, with at most 0.026; and A9C A54U, with 1.21.
Consider A9C G61C G73C, for which the nonsense suppression was at most 0.026.
Take U8C U20A: the nonsense suppression stood at 0.0281.
As for A9G C29U, the nonsense suppression came out at 0.2.
Regarding U8A A13G, the nonsense suppression was at most 0.026.
G7C U35G: the nonsense suppression is at most 0.026.
A9G U63A: the nonsense suppression came out at 0.836.
Take A9G U63C: the nonsense suppression came out at 0.772.
U8C A14C C34U: the nonsense suppression was at most 0.026.
As to A9U U63C, the nonsense suppression turned out to be 0.0507.
For the variant A9C C34G, the nonsense suppression is at most 0.026.
As to U8A G25C, the nonsense suppression is at most 0.026.
Take U8A G25A: the nonsense suppression was at most 0.026.
Turning to U8A A9G, the nonsense suppression is 0.0277.
As to A9G G61A A87G, the nonsense suppression amounted to 0.188.
As for A9C C75A G88A, the nonsense suppression is at most 0.026.
Regarding U8A A30U, the nonsense suppression was determined as 0.0393.
As for U8A A30G, the nonsense suppression came to 0.0404.
Take G10C G25C G61C U71A: the nonsense suppression was at most 0.026.
U8G U17G G69U C80G: the nonsense suppression was at most 0.026.
Regarding A9U G73A, the nonsense suppression turned out to be 0.0814.
Regarding U8G G25U A54U U70G G73C, the nonsense suppression was at most 0.026.
As for G7U C27U U35A A74C, the nonsense suppression was at most 0.026.
Turning to G7C U76C, the nonsense suppression was at most 0.026.
On to U8A U57G C82A, for which the nonsense suppression was at most 0.026.
Then U8C A31C A54U G85A G88A, with at most 0.026.
G7C G73U: the nonsense suppression is at most 0.026.
Regarding A9G G28A G61A, the nonsense suppression turned out to be 1.24.
For the variant A9U C77U, the nonsense suppression is 0.0389.
For G10C A13G G15A U57C, the nonsense suppression is at most 0.026.
Turning to A9U G19C G65C A74C, the nonsense suppression is at most 0.026.
U8G G73C: the nonsense suppression is at most 0.026.
As for A9U A13U A24G, the nonsense suppression stood at 0.212.
As to U8G G26A C56U C64G G66U G78U A89U, the nonsense suppression was at most 0.026.
As for G10A G28C G61C, the nonsense suppression was at most 0.026.
Regarding U8A U57C, the nonsense suppression was at most 0.026.
For the variant A9G C68U, the nonsense suppression stood at 0.153.
Then G10C U71A A74U A87C, with at most 0.026; and G10C G19U C64G, with at most 0.026.
Then U8A A9G U58A C72G C79A, with at most 0.026; and A9C C34U U58G G78C, with at most 0.026; and A9C U76C, with 0.929.
In the case of A9U A14U, the nonsense suppression was 0.0588.
Take G10A A54C: the nonsense suppression is 0.0309.
Turning to G7U U58G C80G, the nonsense suppression was at most 0.026.
In the case of U8C G18U U22A U35G U71A C80G, the nonsense suppression was at most 0.026.
For A9G A54U U70C, the nonsense suppression was at most 0.026.
Under G7U A9U A31U stands at most 0.026; under U8A G67C U71G, at most 0.026.
Regarding U8G C56U, the nonsense suppression was at most 0.026.
On to A9G U22C, for which the nonsense suppression was found to be 0.323.
In the case of A9G U22G, the nonsense suppression was determined as 0.254.
On to A9G U22A, for which the nonsense suppression is 0.212.
As for A9U U57G C77A G85A, the nonsense suppression is at most 0.026.
Then G7U C79A G85U G86U G88U, with at most 0.026; and U8A G32A, with at most 0.026; and G10C G26U G86A G88A, with at most 0.026.
Under A9G C81U stands 0.028; under U8C G65A C72U, at most 0.026.
